Measurements: ChEMBL document CHEMBL1125780, “Monovalent sialosides that bind tightly to influenza A virus” (J Med Chem, 1991)

Target: Hemagglutinin (Influenza A virus (strain A/X-31 H3N2)) (UniProt P03438)
Assay: Inhibition of influenza A, strain X-31, induced hemagglutinination of chicken erythrocytes
Format: functional
Conditions: Influenza A virus (A/X-31(H3N2))
How it was run: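 Binding affinities come from hemagglutination inhibition with adult chicken red blood cells. Each is reported as a relative affinity against methyl α-sialoside (Neu5Acα2Me), whose affinity is set at 1.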

Hemagglutinin (Influenza A virus (strain A/X-31 H3N2)), sequence (P03438 whole entry): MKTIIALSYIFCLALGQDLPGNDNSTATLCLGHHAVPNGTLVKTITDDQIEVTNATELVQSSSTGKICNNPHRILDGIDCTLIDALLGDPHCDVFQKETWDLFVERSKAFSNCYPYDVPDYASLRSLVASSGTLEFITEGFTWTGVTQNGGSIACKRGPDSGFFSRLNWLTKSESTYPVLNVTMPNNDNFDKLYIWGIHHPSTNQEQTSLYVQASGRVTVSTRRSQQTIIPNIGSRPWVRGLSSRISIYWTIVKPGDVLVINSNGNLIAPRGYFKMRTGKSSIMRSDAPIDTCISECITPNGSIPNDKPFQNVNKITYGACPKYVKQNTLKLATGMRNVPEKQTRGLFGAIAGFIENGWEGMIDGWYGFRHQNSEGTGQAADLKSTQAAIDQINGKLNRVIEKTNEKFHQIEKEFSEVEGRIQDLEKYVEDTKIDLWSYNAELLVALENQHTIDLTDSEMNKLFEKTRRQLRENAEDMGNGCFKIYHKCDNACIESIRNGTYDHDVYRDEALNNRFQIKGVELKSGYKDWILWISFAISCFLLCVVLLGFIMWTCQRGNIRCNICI

First: CC(=O)NC1C(O)CC(OCCCCC(=O)NCc2ccccc2)(C(=O)O)OC1[C@H](O)[C@H](O)CO (some centres undefined)
Second: CC(=O)NC1C(O)CC(OCCCCCCC(=O)NCc2ccccc2)(C(=O)O)OC1[C@H](O)[C@H](O)CO (some centres undefined)
The Relative affinity of the first is lower: 8 for the first, 16 for the second.

Going from CC(=O)NC1C(O)CC(OCCCCCCC(=O)NCc2cccc3ccccc23)(C(=O)O)OC1[C@H](O)[C@H](O)CO (some centres undefined) to CC(=O)NC1C(O)CC(OCCCCCCCCC(=O)NCc2cccc3ccccc23)(C(=O)O)OC1[C@H](O)[C@H](O)CO (some centres undefined), the Relative affinity falls from 64 to 16.

CC(=O)NC1C(O)CC(OCCCCC(=O)NCCNC(=O)OCc2ccccc2)(C(=O)O)OC1[C@H](O)[C@H](O)CO (some centres undefined) and CC(=O)NC1C(O)CC(OCCCCCCCCC(=O)NCc2ccccc2)(C(=O)O)OC1[C@H](O)[C@H](O)CO (some centres undefined) cannot be ordered by Relative affinity: 4 for the first, < 8 for the second.

First: CC(=O)NC1C(O)CC(OCCC(=O)NCc2cccc3ccccc23)(C(=O)O)OC1[C@H](O)[C@H](O)CO (some centres undefined)
Second: CC(=O)NC1C(O)CC(OCCCCC(=O)NCc2cccc3ccccc23)(C(=O)O)OC1[C@H](O)[C@H](O)CO (some centres undefined)
The Relative affinity of the first is lower: 8 for the first, 32 for the second.

Going from CC(=O)NC1C(O)CC(OCCCCC(=O)NCc2cccc(C(=O)O)c2)(C(=O)O)OC1[C@H](O)[C@H](O)CO (some centres undefined) to CC(=O)NC1C(O)CC(OCCCCC(=O)NCc2ccc3ncccc3c2)(C(=O)O)OC1[C@H](O)[C@H](O)CO (some centres undefined), the Relative affinity falls from 16 to 8.

Going from CC(=O)NC1C(O)CC(OCCCCC(=O)NNS(=O)(=O)c2cccc3c(N(C)C)cccc23)(C(=O)O)OC1[C@H](O)[C@H](O)CO (some centres undefined) to CC(=O)NC1C(O)CC(OCCCCC(=O)NCc2cc3ccccc3c3ccccc23)(C(=O)O)OC1[C@H](O)[C@H](O)CO (some centres undefined), the Relative affinity rises from 4 to 32.

Compared with CNC(=O)CCCCOC1(C(=O)O)CC(O)C(NC(C)=O)C([C@H](O)[C@H](O)CO)O1 (some centres undefined), CC(=O)NC1C(O)CC(OCCCCCCC(=O)NCc2cc3ccccc3c3ccccc23)(C(=O)O)OC1[C@H](O)[C@H](O)CO (some centres undefined) is higher in Relative affinity: 1 for the first, 64 for the second.
